Among the data in ChEMBL document CHEMBL1135983, “Cyclohexylmethylpiperidinyltriphenylpropioamide: a selective muscarinic M(3) antagonist discriminating against the other receptor subtypes” (J Med Chem, 2002) are Selectivity, Ki and ED50 values, retold here.

The structures appear in SMILES notation.

The species named for assay [1] is Homo sapiens. In words: Selectivity ratio (m4/m3). Summed up: (§1)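 Binding affinities (Ki) were measured at each of the five muscarinic receptor subtypes (m1–m5), with the m3 receptor being human and expressed in CHO cells. The ratio compares the m4 or m5 Ki with the m3 Ki. Values are the mean of two or more independent assays.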
Assay [2] concerns the target T1, Muscarinic acetylcholine receptor M2 (Homo sapiens, UniProt P08172).
T1 sequence (P08172 whole entry): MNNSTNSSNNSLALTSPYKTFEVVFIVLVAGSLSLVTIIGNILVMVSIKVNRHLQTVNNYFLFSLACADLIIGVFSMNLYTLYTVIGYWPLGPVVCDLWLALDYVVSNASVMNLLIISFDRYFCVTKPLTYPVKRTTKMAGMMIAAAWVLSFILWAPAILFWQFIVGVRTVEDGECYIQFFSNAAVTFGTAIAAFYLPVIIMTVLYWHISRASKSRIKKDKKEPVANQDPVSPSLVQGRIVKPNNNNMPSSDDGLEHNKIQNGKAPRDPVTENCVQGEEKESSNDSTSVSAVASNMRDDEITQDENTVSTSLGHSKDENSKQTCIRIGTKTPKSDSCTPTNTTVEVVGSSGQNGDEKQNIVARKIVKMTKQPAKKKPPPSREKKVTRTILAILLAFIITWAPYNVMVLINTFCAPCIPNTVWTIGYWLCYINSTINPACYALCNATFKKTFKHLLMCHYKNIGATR
In words: Binding affinity (Ki) against binding of [3H]NMS to membranes from CHO cells expressing cloned human Muscarinic acetylcholine receptor M2. It is filed as cell membranes.

Assay [3] has as its target Muscarinic acetylcholine receptor M3 (Homo sapiens, UniProt P20309). In words: biochemical. It is filed as cell-based, CHO.
The species entered for assay [4] is Homo sapiens. In words: Selectivity ratio (m5/m3). Summed up: as §1
The target in assay [5] is T2, Muscarinic acetylcholine receptor M4 (Homo sapiens, UniProt P08173).
T2 sequence (P08173 whole entry): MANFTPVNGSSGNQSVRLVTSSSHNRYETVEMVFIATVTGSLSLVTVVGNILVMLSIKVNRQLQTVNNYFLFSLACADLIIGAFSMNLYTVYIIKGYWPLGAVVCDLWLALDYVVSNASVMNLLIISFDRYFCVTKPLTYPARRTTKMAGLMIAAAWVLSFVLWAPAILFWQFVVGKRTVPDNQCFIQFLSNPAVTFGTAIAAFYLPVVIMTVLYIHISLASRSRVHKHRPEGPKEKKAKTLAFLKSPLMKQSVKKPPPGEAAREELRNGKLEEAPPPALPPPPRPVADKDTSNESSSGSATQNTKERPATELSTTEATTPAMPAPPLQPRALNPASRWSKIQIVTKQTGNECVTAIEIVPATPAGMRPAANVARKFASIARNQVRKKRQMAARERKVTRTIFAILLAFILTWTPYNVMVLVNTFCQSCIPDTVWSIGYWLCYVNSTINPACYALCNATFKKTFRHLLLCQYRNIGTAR
Nature of the assay: Binding affinity (Ki) against binding of [3H]NMS using membranes from CHO cells expressing cloned human Muscarinic acetylcholine receptor M4. The class given is cell membranes.

The target in assay [6] is T3, Muscarinic acetylcholine receptor M5 (Homo sapiens, UniProt P08912).
T3 sequence (P08912 whole entry): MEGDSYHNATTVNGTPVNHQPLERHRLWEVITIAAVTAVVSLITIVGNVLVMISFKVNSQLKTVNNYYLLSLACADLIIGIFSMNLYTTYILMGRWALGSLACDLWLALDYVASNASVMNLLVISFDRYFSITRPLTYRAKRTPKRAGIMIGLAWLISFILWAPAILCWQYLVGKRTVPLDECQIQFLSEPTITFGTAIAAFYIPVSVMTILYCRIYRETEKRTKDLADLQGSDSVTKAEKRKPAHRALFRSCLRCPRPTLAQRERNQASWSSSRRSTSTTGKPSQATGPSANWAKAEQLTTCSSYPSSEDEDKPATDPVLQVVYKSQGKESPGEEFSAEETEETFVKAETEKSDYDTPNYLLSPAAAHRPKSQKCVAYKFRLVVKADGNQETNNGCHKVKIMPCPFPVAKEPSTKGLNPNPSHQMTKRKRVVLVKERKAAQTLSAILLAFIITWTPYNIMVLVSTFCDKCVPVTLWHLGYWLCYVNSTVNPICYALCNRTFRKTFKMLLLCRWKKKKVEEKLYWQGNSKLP
Nature of the assay: Binding affinity (Ki) against binding of [3H]NMS using membranes from CHO cells expressing cloned human Muscarinic acetylcholine receptor M5. It is filed as cell membranes.

The target of assay [7] is T4, Muscarinic acetylcholine receptor M1 (Homo sapiens, UniProt P11229).
T4 sequence (P11229 whole entry): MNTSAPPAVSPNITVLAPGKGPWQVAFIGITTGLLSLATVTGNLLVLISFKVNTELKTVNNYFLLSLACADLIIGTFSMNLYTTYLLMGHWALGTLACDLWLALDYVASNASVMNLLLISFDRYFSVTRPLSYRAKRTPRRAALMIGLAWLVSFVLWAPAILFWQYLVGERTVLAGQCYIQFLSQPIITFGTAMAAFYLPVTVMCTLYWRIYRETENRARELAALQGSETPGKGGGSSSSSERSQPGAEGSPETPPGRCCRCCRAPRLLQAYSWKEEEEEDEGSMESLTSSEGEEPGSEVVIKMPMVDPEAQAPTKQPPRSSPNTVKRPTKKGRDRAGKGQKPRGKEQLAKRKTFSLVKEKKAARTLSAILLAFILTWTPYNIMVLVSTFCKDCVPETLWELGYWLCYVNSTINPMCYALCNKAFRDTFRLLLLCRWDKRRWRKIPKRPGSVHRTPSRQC
Nature of the assay: biochemical. The class given is cell-based, CHO.

Assay [8] concerns Rattus norvegicus. In words: 50% in vivo effective dose that inhibits ACh-induced bronchoconstriction (M3) in rat assay systems after intravenous administration was reported. It is filed as functional.
In assay [9] the test system is Rattus norvegicus. Nature of the assay: 50% in vivo effective dose that inhibits Ach-induced bradycardia (M2) in rat assay systems after intravenous administration was reported. The class given is functional.
The subject of assay [10] is Rattus norvegicus. In words: 50% in vivo effective dose that inhibits ACh-induced pressor response (M1) in rat assay systems after intravenous administration was reported. It is filed as functional.

Muscarinic acetylcholine receptor M3, sequence (P20309 whole entry): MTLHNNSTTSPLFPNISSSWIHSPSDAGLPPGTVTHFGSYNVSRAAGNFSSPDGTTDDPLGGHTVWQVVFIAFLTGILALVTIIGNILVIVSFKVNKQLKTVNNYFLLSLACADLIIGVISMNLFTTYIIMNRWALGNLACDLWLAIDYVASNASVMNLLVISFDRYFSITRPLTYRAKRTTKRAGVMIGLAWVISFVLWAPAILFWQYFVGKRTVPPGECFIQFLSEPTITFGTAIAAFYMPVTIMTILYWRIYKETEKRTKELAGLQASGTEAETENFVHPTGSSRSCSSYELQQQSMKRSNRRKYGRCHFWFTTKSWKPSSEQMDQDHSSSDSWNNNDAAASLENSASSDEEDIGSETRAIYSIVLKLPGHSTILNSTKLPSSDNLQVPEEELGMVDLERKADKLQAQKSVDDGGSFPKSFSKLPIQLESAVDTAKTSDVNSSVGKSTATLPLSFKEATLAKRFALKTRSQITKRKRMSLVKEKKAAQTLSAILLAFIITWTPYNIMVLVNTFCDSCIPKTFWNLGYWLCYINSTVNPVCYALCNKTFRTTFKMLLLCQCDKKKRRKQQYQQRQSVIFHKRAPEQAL

`O=C(CCCCCNC(=O)CC(c1ccccc1)(c1ccccc1)c1ccccc1)NC[C@H]1CCCN(CC2CCCCC2)C1`: the results for the Selectivity in the assay listed under Homo sapiens [1] and in the assay listed under Homo sapiens [4] were 30 and 200, respectively. Besides, the Ki – broadly, the dissociation constant of the complex between target and ligand, obtained from inhibition or displacement – in assay [2] was 72 nM; in assay [3], 1 nM; in assay [5] it was 30 nM; in assay [6] it was 210 nM; in assay [7] it was 110 nM.

In the case of `O=C(CNC(=O)[C@@H]1CCCN1C(=O)CC(c1ccccc1)(c1ccccc1)c1ccccc1)NC[C@H]1CCCN(CC2CCCCC2)C1`, the results for the Selectivity in the assay listed under Homo sapiens [1] and in the assay filed under Homo sapiens [4] were 19 and 890, respectively. For the same compound, the Ki in [2] amounted to 13 nM; in assay [3], 2.2 nM; in assay [5], 43 nM; in assay [6] it was 2000 nM; in [7] it was 150 nM.

As for `O=C(CCNC(=O)CNC(=O)CC(c1ccccc1)(c1ccccc1)c1ccccc1)NC[C@H]1CCCN(CC2CCCCC2)C1`, the Selectivity in the assay listed under Homo sapiens [1] worked out at 45; in the assay filed under Homo sapiens [4], 120. Further, the figures for the median effective dose (ED50) in the assay with Rattus norvegicus [8], in the assay with Rattus norvegicus [9] and in the assay with Rattus norvegicus [10] were 0.015 mg/kg, 1.55 mg/kg and > 3 mg/kg, respectively. Besides, the Ki in [2] was 30 nM; in assay [3], 0.31 nM; in assay [5], 14 nM; in assay [6] it was 37 nM; in [7] it was 120 nM.

As for `O=C(CCCNC(=O)CC(c1ccccc1)(c1ccccc1)c1ccccc1)NCCC(=O)NCC1CCCN(CC2CCCCC2)C1` (configuration not stated), the Selectivity stood at 29 in the assay listed under Homo sapiens [1] and 95 in the assay filed under Homo sapiens [4]. Moreover, the Ki worked out at 17 nM in [2]; 2.1 nM in [3]; 60 nM in assay [5]; 200 nM in assay [6]; 77 nM in assay [7].

In the case of `CN1[C@@H]2CC[C@H]1C[C@@H](OC(=O)C(CO)c1ccccc1)C2` (some centres not stated) [ATROPINE], the median effective dose (ED50) – broadly, the dose at which the effect has come halfway, by size or by number of responders – with Rattus norvegicus [8] was 0.0043 mg/kg; with Rattus norvegicus [9], 0.0052 mg/kg; with Rattus norvegicus [10] it was 0.016 mg/kg.

Consider `O=C(NC[C@H]1CCCN(CC2CCCCC2)C1)[C@H]1CCCN1C(=O)[C@@H]1CCCN1C(=O)CC(c1ccccc1)(c1ccccc1)c1ccccc1`, for which the Selectivity in the assay listed under Homo sapiens [1] is 9; in the assay listed under Homo sapiens [4] it was 580. In addition, the Ki in assay [2] is 0.82 nM; in [3], 0.25 nM; in [5], 2.3 nM; in assay [6], 150 nM; in assay [7], 14 nM.

As to `O=C(CCNC(=O)[C@@H]1CCCN1C(=O)CC(c1ccccc1)(c1ccccc1)c1ccccc1)NC[C@H]1CCCN(CC2CCCCC2)C1`, the Selectivity is 42 in the assay listed under Homo sapiens [1] and 210 in the assay filed under Homo sapiens [4]. The Ki in assay [2] is 12 nM; in assay [3], 0.27 nM; in assay [5] it was 11 nM; in assay [6], 58 nM; in assay [7], 150 nM.

As to `O=C(CCNC(=O)CC(c1ccccc1)(c1ccccc1)c1ccccc1)NCCC(=O)NC[C@H]1CCCN(CC2CCCCC2)C1`, the results for the Selectivity in the assay listed under Homo sapiens [1] and in the assay listed under Homo sapiens [4] were 41 and 40, respectively. Besides, the Ki in assay [2] amounted to 44 nM; in assay [3], 0.76 nM; in assay [5], 31 nM; in assay [6] it was 30 nM; in [7] it was 36 nM.

For `O=C(CCCNC(=O)CNC(=O)CC(c1ccccc1)(c1ccccc1)c1ccccc1)NCC1CCCN(CC2CCCCC2)C1` (configuration not stated), the Selectivity in the assay listed under Homo sapiens [1] worked out at 22; in the assay filed under Homo sapiens [4], 320. Besides, the Ki in assay [2] was 270 nM; in [3], 3.3 nM; in assay [5], 74 nM; in [6], 1100 nM; in assay [7], 300 nM.
